Assay results: article PMC8041090 (SLAS discovery : advancing life sciences R & D, 2016)

Tests used:
[1] = target: PP1C (Homo sapiens, UniProt P62136); experiment: Radiolabeled phosphoprotein substrate confirmation assay; type: biochemical
Method in brief: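 Purified PP1C catalytic subunit (working stock kept at −20 °C in tris with 50% glycerol, 2 mM DTT, 0.1 mg/mL BSA, 2 mM MnCl₂) was assayed in single tubes against [³²P]- or [³³P]-phosphorylase A in HEPES pH 7.0 PP1C buffer (BSA, Triton X-100, DTT, ascorbate, MnCl₂). Liberated labelled orthophosphate was quantified and expressed as percentage of DMF-vehicle control activity; serial dilutions, n = 3.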

[2] = target: T1, PP5C (Homo sapiens, UniProt P53041); experiment: PP5C OMFP FLINT inhibition assay, 1536-well uHTS format; type: biochemical
T1 sequence (P53041 1-499): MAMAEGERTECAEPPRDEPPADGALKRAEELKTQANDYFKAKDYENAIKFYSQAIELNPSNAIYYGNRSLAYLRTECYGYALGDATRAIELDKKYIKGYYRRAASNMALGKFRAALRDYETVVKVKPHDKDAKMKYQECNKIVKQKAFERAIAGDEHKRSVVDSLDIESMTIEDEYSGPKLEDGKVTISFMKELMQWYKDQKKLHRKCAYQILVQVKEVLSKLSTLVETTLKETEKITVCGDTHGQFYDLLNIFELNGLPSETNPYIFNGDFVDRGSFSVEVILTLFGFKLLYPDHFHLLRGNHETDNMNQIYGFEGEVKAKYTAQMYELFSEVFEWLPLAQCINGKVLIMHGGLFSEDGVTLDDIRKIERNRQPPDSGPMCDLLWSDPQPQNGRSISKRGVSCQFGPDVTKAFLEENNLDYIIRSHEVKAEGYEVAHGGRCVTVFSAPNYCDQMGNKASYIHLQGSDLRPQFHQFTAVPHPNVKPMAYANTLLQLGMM

[3] = system: PP2AC; conditions: read-out: IC50, PP2AC; ref [4],[6]; cited from earlier work
[4] = system: PP4C; conditions: read-out: IC50, PP4C; ref [4],[6]; cited from earlier work
[5] = system: PP1C; conditions: read-out: IC50, PP1C; ref [4],[6]; cited from earlier work
[6] = system: PP5C; conditions: read-out: IC50, PP5C; ref [4],[6]; cited from earlier work

Chain of PP1C (Homo sapiens, UniProt P62136) (P62136 whole entry): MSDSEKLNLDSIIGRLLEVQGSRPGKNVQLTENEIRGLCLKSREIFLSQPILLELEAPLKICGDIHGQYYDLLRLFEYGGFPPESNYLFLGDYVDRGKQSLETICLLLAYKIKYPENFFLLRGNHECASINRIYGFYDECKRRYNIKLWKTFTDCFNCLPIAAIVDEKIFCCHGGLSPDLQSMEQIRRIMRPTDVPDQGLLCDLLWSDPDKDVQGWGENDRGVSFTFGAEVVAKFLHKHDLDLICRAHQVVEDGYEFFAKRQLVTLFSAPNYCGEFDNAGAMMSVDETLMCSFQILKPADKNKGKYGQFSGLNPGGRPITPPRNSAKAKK

SMILES: COc1ccc(NC(=O)C2C3CCC(O3)C2C(=O)O)c(OC)c1 (stereo not drawn) [SID 93617938, 3-{[(2,4-dimethoxyphenyl)amino]carbonyl}−7-oxabicyclo[2.2.1]heptane-2-carboxylic acid]
- IC50 [1]: 18.9 µM

SMILES: C[C@@]12C(=O)OC(=O)[C@]1(C)[C@H]1CC[C@@H]2O1 [cantharidin]
- IC50 [2]: 0.52 µM

SMILES: C[C@@](O)(/C=C/[C@H]1CC=CC(=O)O1)[C@@H](C[C@@H](O)\C=C/C=C\C=C\CO)OP(=O)(O)O [fostriecin]
- IC50 [3]: < 0.002 µM
- IC50 [4]: < 0.002 µM
- IC50 [5]: > 70 µM
- IC50 [6]: > 70 µM
